# Results taken from ChEMBL document CHEMBL2331471, “Vegfrecine, an inhibitor of VEGF receptor tyrosine kinases isolated from the culture broth of Streptomyces sp” (J Nat Prod, 2013).
# The source made the active and inactive calls. The rule behind the calls is not given here.
# Legend:
# [1] = biological target: Epidermal growth factor receptor (Homo sapiens, UniProt P00533); test: Inhibition of EGFR (unknown origin) after 20 mins by scintillation counting
# [2] = biological target: T1, Vascular endothelial growth factor receptor 1 (Homo sapiens, UniProt P17948); test: Inhibition of ligand-induced phosphorylation of Flt-1 (unknown origin) overexpressed in NIH-3T3 cells at 10 uM after 2 hrs by immunoblotting; type: cell-based; conditions: NIH3T3
# Outline: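 Subconfluent NIH3T3-Flt-1 cells were serum-starved 16 h, exposed to samples for 2 h, then stimulated 5 min with 50 ng/mL recombinant human VEGF-A. Cells were lysed in HEPES/Triton buffer containing Na3VO4, PMSF and aprotinin. Lysates were immunoblotted with anti-phosphotyrosine, anti-Flt-1 and anti-actin antibodies.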
# NIH3T3 [3] = test: Cytotoxicity against mouse NIH/3T3 cells overexpressing Flt-1 (unknown origin) at 10 uM after 2 hrs; type: cell-based; conditions: nih3t3, 2 h
# [4] = biological target: Platelet-derived growth factor receptor beta (Homo sapiens, UniProt P09619); test: Inhibition of PDGFR-beta (unknown origin) after 20 mins by scintillation counting
# [5] = biological target: Fibroblast growth factor receptor (Homo sapiens, UniProt P22607+P11362+P22455+P21802); test: Inhibition of FGFR (unknown origin) after 20 mins by scintillation counting; type: protein assay
# [6] = biological target: T1, Vascular endothelial growth factor receptor 1; test: Inhibition of GST-Flt1 kinase domain (unknown origin) expressed in baculovirus infected Sf9 cells after 20 mins by scintillation counting
# NIH3T3 [7] = test: Cytotoxicity against mouse NIH/3T3 cells overexpressing KDR (unknown origin) after 48 hrs; type: cell-based; conditions: nih3t3, 48 h
# Outline: (§1)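 MTT viability assay: NIH3T3-Flt-1 or NIH3T3-KDR cells, grown in DMEM with 10% FCS, glutamine and 200 μg/mL G418, were seeded at 3 × 10^3 cells/well with or without test samples and incubated 2 days. MTT was then added for 2 h, formazan dissolved overnight in 10% SDS, and absorbance read at 570 nm.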
# [8] = biological target: Vascular endothelial growth factor receptor 3 (Homo sapiens, UniProt P35916); test: Inhibition of Flt4 (unknown origin) after 20 mins by scintillation counting
# Outline: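 Radiometric filter-plate kinase assay for Flt-1, Flt-4 and PDGFR-α. Buffer: 20 mM Tris-HCl pH 7.4, 3 mM MnCl2, 3 mM MgCl2, 50 μg/mL poly GluTyr, 100 mM NaCl, Na3VO4, DTT, 0.5% BSA. Kinase (55 ng) plus compound in 2% DMSO buffer; reaction started with 4 μM ATP/32P-ATP solution. Ran 20 min at room temperature, stopped with 30% TCA, washed with 15% TCA, scintillation counted.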
# NIH3T3 [9] = test: Cytotoxicity against mouse NIH/3T3 cells overexpressing Flt-1 (unknown origin) after 48 hrs; type: cell-based; conditions: nih3t3, 48 h; outline: as §1
# [10] = biological target: Vascular endothelial growth factor receptor 2 (Homo sapiens, UniProt P35968)
# [11] = biological target: Platelet-derived growth factor receptor alpha (Homo sapiens, UniProt P16234); test: Inhibition of PDGFR-alpha (unknown origin) after 20 mins by scintillation counting
# Chain of Platelet-derived growth factor receptor alpha (P16234 whole entry): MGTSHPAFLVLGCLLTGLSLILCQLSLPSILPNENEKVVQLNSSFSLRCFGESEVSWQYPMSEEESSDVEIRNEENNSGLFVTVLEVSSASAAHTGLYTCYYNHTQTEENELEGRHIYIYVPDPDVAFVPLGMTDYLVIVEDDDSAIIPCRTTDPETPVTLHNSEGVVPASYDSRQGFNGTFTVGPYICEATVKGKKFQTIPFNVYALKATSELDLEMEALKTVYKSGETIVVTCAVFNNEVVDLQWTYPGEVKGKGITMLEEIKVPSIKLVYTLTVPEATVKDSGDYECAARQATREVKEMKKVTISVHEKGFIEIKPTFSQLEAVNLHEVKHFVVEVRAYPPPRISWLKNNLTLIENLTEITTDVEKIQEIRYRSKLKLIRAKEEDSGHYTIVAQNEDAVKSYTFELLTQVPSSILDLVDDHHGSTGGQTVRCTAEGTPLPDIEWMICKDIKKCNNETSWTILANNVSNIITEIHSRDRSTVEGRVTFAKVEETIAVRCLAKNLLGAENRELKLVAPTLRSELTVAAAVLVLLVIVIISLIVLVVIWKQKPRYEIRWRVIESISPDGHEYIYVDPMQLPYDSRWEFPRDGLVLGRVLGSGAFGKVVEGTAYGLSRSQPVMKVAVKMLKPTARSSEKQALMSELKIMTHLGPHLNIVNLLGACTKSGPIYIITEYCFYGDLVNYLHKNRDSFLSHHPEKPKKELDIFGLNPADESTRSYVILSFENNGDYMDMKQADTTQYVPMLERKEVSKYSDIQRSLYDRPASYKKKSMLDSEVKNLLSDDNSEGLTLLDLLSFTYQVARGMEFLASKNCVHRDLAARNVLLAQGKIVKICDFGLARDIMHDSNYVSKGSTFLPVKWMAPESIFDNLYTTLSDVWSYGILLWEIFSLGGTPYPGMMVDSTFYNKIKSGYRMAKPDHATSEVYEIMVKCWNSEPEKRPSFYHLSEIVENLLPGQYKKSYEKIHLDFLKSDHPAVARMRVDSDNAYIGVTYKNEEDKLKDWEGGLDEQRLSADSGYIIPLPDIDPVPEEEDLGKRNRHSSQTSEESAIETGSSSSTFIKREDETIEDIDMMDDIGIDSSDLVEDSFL
# Chain of Vascular endothelial growth factor receptor 3 (P35916 whole entry): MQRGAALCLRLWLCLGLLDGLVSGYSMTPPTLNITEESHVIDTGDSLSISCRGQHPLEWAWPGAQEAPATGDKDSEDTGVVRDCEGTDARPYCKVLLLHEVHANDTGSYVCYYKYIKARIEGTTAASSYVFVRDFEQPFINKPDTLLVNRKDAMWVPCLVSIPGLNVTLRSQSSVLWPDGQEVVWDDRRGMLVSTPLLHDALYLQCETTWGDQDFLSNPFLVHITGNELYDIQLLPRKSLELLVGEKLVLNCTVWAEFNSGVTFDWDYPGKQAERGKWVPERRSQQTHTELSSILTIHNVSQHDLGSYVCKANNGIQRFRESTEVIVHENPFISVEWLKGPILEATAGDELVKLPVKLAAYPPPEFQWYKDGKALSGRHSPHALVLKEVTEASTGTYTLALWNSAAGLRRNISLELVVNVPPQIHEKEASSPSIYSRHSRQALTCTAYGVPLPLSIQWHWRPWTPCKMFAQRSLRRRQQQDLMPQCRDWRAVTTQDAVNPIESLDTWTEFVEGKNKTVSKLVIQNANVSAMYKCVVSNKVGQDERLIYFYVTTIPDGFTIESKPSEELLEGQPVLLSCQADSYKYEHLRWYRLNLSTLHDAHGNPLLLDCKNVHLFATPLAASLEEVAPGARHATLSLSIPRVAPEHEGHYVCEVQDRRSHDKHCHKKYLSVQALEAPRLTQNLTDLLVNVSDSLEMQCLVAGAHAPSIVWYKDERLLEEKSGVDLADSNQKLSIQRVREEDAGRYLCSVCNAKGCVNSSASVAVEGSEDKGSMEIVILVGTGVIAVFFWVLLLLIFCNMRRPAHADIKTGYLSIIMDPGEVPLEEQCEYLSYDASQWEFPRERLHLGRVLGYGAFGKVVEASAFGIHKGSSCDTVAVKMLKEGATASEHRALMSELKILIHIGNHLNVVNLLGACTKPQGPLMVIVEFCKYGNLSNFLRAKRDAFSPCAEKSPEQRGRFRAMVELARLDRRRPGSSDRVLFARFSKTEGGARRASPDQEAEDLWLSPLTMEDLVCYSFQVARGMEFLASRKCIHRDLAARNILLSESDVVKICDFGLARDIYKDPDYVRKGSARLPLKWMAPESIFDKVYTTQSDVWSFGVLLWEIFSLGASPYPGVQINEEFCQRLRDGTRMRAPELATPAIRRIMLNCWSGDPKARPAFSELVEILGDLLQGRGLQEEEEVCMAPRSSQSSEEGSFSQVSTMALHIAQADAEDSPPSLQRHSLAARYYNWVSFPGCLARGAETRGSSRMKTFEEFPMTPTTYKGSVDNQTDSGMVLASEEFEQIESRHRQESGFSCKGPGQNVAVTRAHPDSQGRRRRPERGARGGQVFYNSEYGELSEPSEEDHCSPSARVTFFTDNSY
# T1 sequence (P17948 whole entry): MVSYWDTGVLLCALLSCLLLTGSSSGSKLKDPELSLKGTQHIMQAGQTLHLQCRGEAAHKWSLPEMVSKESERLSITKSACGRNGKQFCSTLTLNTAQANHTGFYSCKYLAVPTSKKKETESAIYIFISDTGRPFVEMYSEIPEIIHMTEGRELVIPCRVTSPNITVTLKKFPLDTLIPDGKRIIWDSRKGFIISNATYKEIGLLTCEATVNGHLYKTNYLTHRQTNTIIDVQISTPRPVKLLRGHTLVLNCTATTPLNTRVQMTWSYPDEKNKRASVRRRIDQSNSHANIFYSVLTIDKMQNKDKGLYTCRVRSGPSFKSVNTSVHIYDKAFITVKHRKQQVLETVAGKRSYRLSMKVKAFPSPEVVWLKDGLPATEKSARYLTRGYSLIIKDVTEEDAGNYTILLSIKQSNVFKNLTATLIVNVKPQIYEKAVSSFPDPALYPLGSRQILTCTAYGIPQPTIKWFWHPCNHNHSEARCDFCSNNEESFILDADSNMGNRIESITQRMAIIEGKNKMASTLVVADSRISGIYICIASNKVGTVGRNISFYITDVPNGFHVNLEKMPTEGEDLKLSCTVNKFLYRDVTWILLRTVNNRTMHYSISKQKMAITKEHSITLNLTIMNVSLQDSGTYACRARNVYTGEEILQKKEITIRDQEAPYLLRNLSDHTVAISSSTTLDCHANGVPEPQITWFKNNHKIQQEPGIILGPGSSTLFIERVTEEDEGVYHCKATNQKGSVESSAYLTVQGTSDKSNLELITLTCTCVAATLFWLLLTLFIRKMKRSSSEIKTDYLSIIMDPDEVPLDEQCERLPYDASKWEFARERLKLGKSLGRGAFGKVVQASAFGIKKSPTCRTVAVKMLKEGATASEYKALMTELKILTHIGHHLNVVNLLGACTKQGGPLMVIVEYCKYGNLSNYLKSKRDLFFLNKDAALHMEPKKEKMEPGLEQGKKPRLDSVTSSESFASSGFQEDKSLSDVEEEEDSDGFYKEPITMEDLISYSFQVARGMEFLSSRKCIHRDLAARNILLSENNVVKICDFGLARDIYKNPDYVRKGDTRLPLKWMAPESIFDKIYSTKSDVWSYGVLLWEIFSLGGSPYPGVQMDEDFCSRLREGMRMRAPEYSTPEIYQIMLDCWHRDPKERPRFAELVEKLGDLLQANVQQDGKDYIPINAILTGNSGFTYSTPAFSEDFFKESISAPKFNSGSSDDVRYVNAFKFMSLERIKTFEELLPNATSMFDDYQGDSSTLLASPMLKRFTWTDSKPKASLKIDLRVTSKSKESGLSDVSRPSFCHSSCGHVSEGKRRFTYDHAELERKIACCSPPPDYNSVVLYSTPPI
# Chain of Vascular endothelial growth factor receptor 2 (P35968 whole entry): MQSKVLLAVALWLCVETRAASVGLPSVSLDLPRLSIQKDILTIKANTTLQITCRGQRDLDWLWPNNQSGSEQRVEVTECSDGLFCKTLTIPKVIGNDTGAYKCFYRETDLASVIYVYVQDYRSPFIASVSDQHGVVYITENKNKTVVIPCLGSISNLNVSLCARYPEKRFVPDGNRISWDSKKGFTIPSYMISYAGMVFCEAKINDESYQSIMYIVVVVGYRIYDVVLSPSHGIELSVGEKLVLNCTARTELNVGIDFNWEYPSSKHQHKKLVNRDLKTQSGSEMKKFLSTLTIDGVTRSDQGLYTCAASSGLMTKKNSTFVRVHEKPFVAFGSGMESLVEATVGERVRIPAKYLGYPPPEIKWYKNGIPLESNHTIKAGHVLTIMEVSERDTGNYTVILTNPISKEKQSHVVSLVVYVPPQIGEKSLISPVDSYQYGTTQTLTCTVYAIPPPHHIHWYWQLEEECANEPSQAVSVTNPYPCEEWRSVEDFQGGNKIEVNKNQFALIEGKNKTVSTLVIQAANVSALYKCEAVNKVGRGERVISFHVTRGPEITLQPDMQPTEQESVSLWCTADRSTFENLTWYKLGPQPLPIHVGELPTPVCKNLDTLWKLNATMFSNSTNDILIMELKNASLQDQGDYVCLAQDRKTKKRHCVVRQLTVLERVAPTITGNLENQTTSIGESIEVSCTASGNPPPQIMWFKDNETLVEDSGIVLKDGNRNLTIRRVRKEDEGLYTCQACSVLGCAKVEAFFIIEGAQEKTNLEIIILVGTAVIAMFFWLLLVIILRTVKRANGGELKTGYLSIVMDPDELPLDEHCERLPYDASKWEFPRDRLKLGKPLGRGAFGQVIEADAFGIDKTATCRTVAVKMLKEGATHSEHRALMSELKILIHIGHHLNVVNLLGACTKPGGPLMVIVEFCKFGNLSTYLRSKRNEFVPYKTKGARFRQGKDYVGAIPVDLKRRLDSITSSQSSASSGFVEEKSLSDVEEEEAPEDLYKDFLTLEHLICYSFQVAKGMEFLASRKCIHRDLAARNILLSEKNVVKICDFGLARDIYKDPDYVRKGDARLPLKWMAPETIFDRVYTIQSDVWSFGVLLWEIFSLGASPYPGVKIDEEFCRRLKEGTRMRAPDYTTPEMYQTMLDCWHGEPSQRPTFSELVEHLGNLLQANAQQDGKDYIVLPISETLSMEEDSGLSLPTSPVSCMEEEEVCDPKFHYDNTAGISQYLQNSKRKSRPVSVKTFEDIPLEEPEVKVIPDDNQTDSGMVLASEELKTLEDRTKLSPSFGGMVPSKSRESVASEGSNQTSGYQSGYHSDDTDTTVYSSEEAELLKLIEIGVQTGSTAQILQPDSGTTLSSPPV
IC50 [1],Activity [2],IC50 [4],IC50 [5],IC50 [6],IC50 [8],IC50 [10],IC50 [11],SMILES,Activity (NIH3T3 [3]),Activity (NIH3T3 [7]),Activity (NIH3T3 [9])
2600 nM,Active,480 nM,730 nM,18 nM,1.8 nM,11 nM,3200 nM,NC(=O)C1=C(N)C(=O)C=C(Nc2ccccc2O)C1=O [VEGFRECINE],Non-toxic,12 µM,3 µM
–,–,–,–,–,500 nM,–,–,Cc1cc(C)c(/C=C2\C(=O)Nc3ccccc32)[nH]1 [SEMAXANIB],–,–,–
